Here are results for eight compounds from ChEMBL document CHEMBL1143074, “Symplocamide A, a potent cytotoxin and chymotrypsin inhibitor from the marine Cyanobacterium Symploca sp” (J Nat Prod, 2008).

Each structure is given as a SMILES string. Activity calls are given as the source filed them. The calls are words filed in the database; no cut-off is given here.

Assay [1] in a line: Inhibition of chymotrypsin at 10 uM.
The nature of assay [2]: Inhibition of trypsin. Summed up:
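Trypsin (0.0023 mg/mL final, 2.75 BAEE U) was added to 0.45 mM BAEE in 64 mM NaH2PO4 pH 7.6 at 25 °C. Compound was premixed with substrate from a 1:2 EtOH dilution series (final 4.5 × 10-4 to 6.8 × 10^-6 M), against an EtOH blank. N-benzoyl-L-arginine formation was read at 253 nm for 5 min, and the 0.5–2 min interval was analyzed.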

The subject of assay [3] is Trypanosoma cruzi. The experiment in a line: Antiparasitic activity against Trypanosoma cruzi C4 clone. It is filed as functional, organism-based.
For assay [4], the system named is Leishmania donovani. The experiment in a line: Antiparasitic activity against Leishmania donovani LD-1S/MHOM/SD/00-strain 1S. It is filed as functional, organism-based.
Assay [5] deals with NCI-H460. Description: Cytotoxicity against human H460 cells. It is filed as functional, cell-based.
A short description of assay [6]: Inhibition of chymotrypsin. In outline: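 Spectrophotometric assay: 0.0025 mg/mL chymotrypsin (0.0086 U) with 0.53 mM BTEE in 38 mM Tris-HCl pH 7.8, 53 mM CaCl2, 0.5 mM HCl and 32% MeOH at 25 °C. Inhibitor (from MeOH dilutions, final 6.25 × 10-5 to 7.5 × 10^-9 M) was equilibrated with substrate before enzyme addition. Absorbance at 256 nm was followed for 5 min, and the 0.5–1.5 min interval was analyzed.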

Assay [7] is described as follows: Cytotoxicity against mouse Neuro2a cells. It is filed as functional, cell-based. The conditions noted are these: N2a.
Assay [8] concerns Plasmodium falciparum. The experiment in a line: Antiparasitic activity against chloroquine-resistant Plasmodium falciparum W2 in microfluorimetric assay. It is filed as functional, organism-based.

`CC[C@H](C)[C@@H]1NC(=O)[C@H](Cc2ccc(O)cc2)N(C)C(=O)[C@H](Cc2ccccc2)N2C(=O)[C@H](CC[C@H]2O)NC(=O)[C@H](CCCNC(=N)N)NC(=O)[C@@H](NC(=O)[C@H](CC(=O)O)NC(C)=O)[C@@H](C)OC1=O` [MICROPEPTIN E1964]: the outcome in assay [1] was inactive. In assay [2], this compound gave an IC50 of 4.36 µM.
Taken in the same sequence, the figures for `CCCC(=O)N[C@@H](CC(=O)O)C(=O)N[C@@H]1C(=O)N[C@@H](CCCNC(=N)N)C(=O)N[C@H]2CC[C@@H](O)N(C2=O)[C@@H](Cc2ccccc2)C(=O)N(C)[C@@H](Cc2ccc(O)cc2)C(=O)N[C@@H]([C@@H](C)CC)C(=O)O[C@@H]1C` [MICROPEPTIN EI992] were “inactive” and 3.83 µM.
As for `CCCCCC(=O)N[C@@H](CC(=O)O)C(=O)N[C@@H]1C(=O)N[C@@H](CCCCN)C(=O)N[C@H]2CC[C@@H](O)N(C2=O)[C@@H]([C@@H](C)CC)C(=O)N(C)[C@@H](Cc2ccc(O)cc2)C(=O)N[C@@H](C(C)C)C(=O)O[C@@H]1C` [MICROPEPTIN SD944], the outcome in assay [1] was inactive. This compound had an IC50 in assay [2] of 8.47 µM.
`CCCCCC(=O)N[C@@H](CC(=O)O)C(=O)N[C@@H]1C(=O)N[C@@H](CCCNC(=N)N)C(=O)N[C@H]2CC[C@@H](O)N(C2=O)[C@@H]([C@@H](C)CC)C(=O)N(C)[C@@H](CC(=O)c2ccccc2N)C(=O)N[C@@H](C(C)C)C(=O)O[C@@H]1C` [MICROPEPTIN SD999]: the result in assay [1] was inactive. Besides, the IC50 in assay [2] worked out at 4 µM.
With `CCCCCC(=O)N[C@@H](CC(=O)O)C(=O)N[C@@H]1C(=O)N[C@@H](CCCNC(=N)N)C(=O)N[C@H]2CC[C@@H](O)N(C2=O)[C@@H]([C@@H](C)CC)C(=O)N(C)[C@@H](Cc2c[nH]c3ccccc23)C(=O)N[C@@H](C(C)C)C(=O)O[C@@H]1C` [MICROPEPTIN SF995], in assay [1], the result was inactive. In assay [2], the concentration for half-maximal inhibition (IC50) amounted to 0.2 µM.
Taken in the same sequence, the figures for `CCCCCC(=O)N[C@@H](CCC(=O)O)C(=O)N[C@@H]1C(=O)N[C@@H](CCCCN)C(=O)N[C@H]2CC[C@@H](O)N(C2=O)[C@@H](Cc2ccccc2)C(=O)N(C)[C@@H](Cc2c[nH]c3ccccc23)C(=O)N[C@@H](C(C)C)C(=O)O[C@@H]1C` [MICROPEPTIN T2] were “inactive” and 0.1 µM.
Taken in the same sequence, the figures for `CC[C@@H](C)[C@@H]1NC(=O)[C@H](Cc2ccccc2)N(C)C(=O)[C@H]([C@@H](C)CC)N2C(=O)[C@H](CC[C@H]2O)NC(=O)[C@H](CCCCN)NC(=O)[C@@H](NC(=O)[C@@H](CCc2ccccc2)NC(=O)[C@@H](COS(=O)(=O)O)OC)[C@@H](C)OC1=O` [OSCILLAPEPTIN F] were “inactive” and 0.18 µM.
With `CCCC(=O)N[C@@H](CCC(N)=O)C(=O)N[C@@H]1C(=O)N[C@@H](CCCNC(N)=O)C(=O)N[C@H]2CC[C@@H](O)N(C2=O)[C@@H]([C@@H](C)CC)C(=O)N(C)[C@@H](Cc2ccc(OC)c(Br)c2)C(=O)N[C@@H](C(C)C)C(=O)O[C@@H]1C` [SYMPLOCAMIDE A], the IC50 was greater than 9.5 µM in assay [3]; greater than 9.5 µM in assay [4]; 0.04 µM in assay [5]; 0.38 µM in assay [6]; 0.029 µM in assay [7]; 80.2 µM in assay [2]. In assay [8], 0.95 µM corresponded to half-maximal inhibition (IC50).
